Assay results from ChEMBL document CHEMBL1127053, “3,4-Dimethyl-4-(3-hydroxyphenyl)piperidines: opioid antagonists with potent anorectant activity” (J Med Chem, 1993).
pKi: −log10 of the molar value.

Key:
Rattus norvegicus [1] = experiment: Tested for concentration required to reduce the food consumption by 20 % subcutaneously; assay type: functional
Procedure, shortened: (§1)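 Obese Zucker rats, 3-4 months old, trained to eat only 8 am-4 pm. Groups of 4 (2 male, 2 female), with one saline control group daily. Compound in saline with 10% DMSO, given sc on 3 consecutive days, typical doses 5.0-0.08 mg/kg (0.02-20 in some cases). Intake measured over the first 4 h. ED20 from regression of the linear portion of the dose-response curve.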

[2] = target: Kappa-type opioid receptor (Cavia porcellus) (UniProt P41144); experiment: Binding affinity towards kappa-opioid receptor by displacement of [3H]EKC in guinea pig cortical tissue at 10 nM
Procedure, shortened: (§2)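 [3H]EKC binding to guinea pig cortical tissue, with fentanyl and DADL present to block mu and delta sites. Percent displacement measured at 10 and 100 nM test compound, run in triplicate.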

[3] = target: Kappa-type opioid receptor (Cavia porcellus) (UniProt P41144); experiment: Binding affinity towards kappa-opioid receptor by displacement of [3H]EKC in guinea pig cortical tissue at 100 nM; procedure, shortened: as §2
[4] = target: Kappa-type opioid receptor (Mus musculus) (UniProt P33534); experiment: Antagonist activity towards U50 488 induced kappa opioid receptor by mouse writhing assay at 2.5 mg/kg subcutaneously; assay type: functional, organism-based; design: dose 2.5 mg/kg
Procedure, shortened: (§3)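 Mouse acetic acid writhing: 0.6% acetic acid ip, writhes counted for 10 min starting 5 min after injection. 5 mice/point, ≥5 doses varied 2-fold, each mouse used once. AD50 = antagonist dose reducing agonist-induced writhing inhibition to 50%.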

[5] = target: Kappa-type opioid receptor (Rattus norvegicus) (UniProt P34975); experiment: Antagonism of bremazocine induced kappa receptor diuresis in rats at a concentration of 0.08 mg/kg subcutaneously; assay type: functional, organism-based; design: dose 0.08 mg/kg
Procedure, shortened: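 Male Long-Evans hooded rats (350-500 g), reused no more than twice weekly. Bremazocine 0.08 mg/kg sc, test antagonist sc on the opposite side without delay. Rats housed in metabolism cages; urine volume recorded at 2 and 5 h. 3 rats/dose, doses varied 2-fold. AD50 = dose reducing cumulative 5-h induced urination by 50%.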

[6] = target: Mu-type opioid receptor (Mus musculus) (UniProt P42866); experiment: Antagonistic activity towards morphine induced mu-opioid receptor by mouse writhing assay at 1.25 mg/kg subcutaneously; assay type: functional, organism-based; design: dose 1.25 mg/kg
Procedure, shortened: as §3, with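 “injection. Agonist (morphine 1.25 mg/kg or U50,488 2.5 mg/kg) and antagonist given sc 20 min before acid.” for “injection.”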

[7] = target: Kappa-type opioid receptor (Cavia porcellus, UniProt P41144); experiment: Binding affinity towards kappa opioid receptor by displacement of [3H]EKC in guinea pig cortical tissue
Procedure, shortened: (§4)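 Radioligand displacement. Kappa: [3H]EKC, guinea pig cortex, with fentanyl and DADL added to block mu/delta binding. Delta: [3H]DADL, rat brain homogenate.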

Mu-type opioid receptor = Mu-type opioid receptor (Rattus norvegicus, UniProt P33535); experiment: Binding affinity towards mu-opioid receptor by the displacement of [3H]Nal in rat brain homogenates; assay type: tissue-based
[8] = target: Delta-type opioid receptor (Rattus norvegicus, UniProt P33533); experiment: Binding affinity towards delta-opioid receptor by displacement of [3H]DADL in rat brain homogenates; assay type: tissue-based; procedure, shortened: as §4
Rattus norvegicus [9] = experiment: Tested for concentration required to reduce the food consumption by 20 % subcutaneously; effect on feeding was minimal and not dose related; assay type: functional; conditions: sc; procedure, shortened: as §1
Rattus norvegicus [10] = experiment: Tested for concentration required to reduce the food consumption by 20 % subcutaneously; The maximum effect achievedwas approximately 20% and not dose related; assay type: functional; conditions: sc; procedure, shortened: as §1
[11] = Rattus norvegicus, sc, read-out: ED50

Sequence of Kappa-type opioid receptor (Mus musculus) (P33534 whole entry): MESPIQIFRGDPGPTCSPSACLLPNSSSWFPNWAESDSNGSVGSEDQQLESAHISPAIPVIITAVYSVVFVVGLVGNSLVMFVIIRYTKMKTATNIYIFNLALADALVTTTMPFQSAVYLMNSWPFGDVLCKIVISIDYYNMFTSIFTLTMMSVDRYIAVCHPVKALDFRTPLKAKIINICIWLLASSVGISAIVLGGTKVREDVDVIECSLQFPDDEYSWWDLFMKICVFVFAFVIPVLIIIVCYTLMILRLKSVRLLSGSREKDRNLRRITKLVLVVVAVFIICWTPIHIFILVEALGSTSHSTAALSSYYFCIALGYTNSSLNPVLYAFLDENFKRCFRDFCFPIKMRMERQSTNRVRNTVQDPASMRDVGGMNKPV
Sequence of Mu-type opioid receptor (P33535 whole entry): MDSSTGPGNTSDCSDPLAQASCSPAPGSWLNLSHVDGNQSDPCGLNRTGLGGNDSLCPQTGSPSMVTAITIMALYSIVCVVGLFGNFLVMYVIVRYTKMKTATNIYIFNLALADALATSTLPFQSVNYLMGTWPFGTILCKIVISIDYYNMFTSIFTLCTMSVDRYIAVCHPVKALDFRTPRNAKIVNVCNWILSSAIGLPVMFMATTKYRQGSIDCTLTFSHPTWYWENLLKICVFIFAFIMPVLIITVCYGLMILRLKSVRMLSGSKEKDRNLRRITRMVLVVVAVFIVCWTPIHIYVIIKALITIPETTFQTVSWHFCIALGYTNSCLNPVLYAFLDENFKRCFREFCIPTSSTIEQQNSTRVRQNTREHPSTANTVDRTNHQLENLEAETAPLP
Sequence of Kappa-type opioid receptor (P41144 whole entry): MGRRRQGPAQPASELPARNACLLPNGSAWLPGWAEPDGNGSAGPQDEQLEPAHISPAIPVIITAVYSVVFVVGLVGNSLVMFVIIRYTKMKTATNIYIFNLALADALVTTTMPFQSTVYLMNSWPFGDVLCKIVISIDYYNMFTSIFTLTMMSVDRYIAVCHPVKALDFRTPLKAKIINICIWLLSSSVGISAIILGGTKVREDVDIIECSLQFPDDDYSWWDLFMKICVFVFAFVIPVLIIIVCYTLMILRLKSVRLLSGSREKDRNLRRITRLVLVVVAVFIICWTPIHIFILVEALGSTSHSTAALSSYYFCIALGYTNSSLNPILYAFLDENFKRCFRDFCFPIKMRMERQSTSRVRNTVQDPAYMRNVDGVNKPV
Sequence of Kappa-type opioid receptor (Cavia porcellus) (P41144 whole entry): as above
Sequence of Mu-type opioid receptor (Mus musculus) (P42866 whole entry): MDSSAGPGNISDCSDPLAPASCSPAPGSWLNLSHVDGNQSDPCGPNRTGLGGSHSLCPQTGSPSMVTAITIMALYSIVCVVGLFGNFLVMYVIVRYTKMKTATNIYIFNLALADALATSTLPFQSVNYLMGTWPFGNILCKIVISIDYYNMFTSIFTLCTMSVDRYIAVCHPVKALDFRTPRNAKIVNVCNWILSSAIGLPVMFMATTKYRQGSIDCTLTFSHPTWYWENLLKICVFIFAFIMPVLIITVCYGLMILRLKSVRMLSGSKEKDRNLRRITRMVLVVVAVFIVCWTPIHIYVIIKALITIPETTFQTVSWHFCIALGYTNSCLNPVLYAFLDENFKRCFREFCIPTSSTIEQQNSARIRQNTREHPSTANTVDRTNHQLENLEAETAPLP
Sequence of Kappa-type opioid receptor (Rattus norvegicus) (P34975 whole entry): as the sequence (P33534 whole entry) above, with D11E, S17A, S51P, A308V counted along it
Sequence of Delta-type opioid receptor (P33533 whole entry): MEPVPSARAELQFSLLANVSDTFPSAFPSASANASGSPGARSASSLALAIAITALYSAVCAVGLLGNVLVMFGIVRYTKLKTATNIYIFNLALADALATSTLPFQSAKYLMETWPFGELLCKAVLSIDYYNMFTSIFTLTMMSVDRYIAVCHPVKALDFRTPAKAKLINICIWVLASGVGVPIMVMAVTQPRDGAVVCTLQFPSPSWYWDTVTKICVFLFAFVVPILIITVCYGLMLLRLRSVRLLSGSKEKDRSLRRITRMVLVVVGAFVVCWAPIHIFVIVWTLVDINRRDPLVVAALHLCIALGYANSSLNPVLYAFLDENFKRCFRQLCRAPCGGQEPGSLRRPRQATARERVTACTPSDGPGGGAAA

Structure (SMILES)	ED50 (Rattus norvegicus [1]; [11]) [mg/kg]	AD50 [4] [mg/kg]	AD50 [5] [mg/kg]	AD50 [6] [mg/kg]	pKi [7]	pKi (Mu-type opioid receptor)	other results
C[C@H]1CN(CCC(O)c2cccs2)CC[C@@]1(C)c1cccc(O)c1 (some centres not stated)	0.07						
CCCCCN1CC[C@@](C)(c2cccc(O)c2)[C@@H](C)C1	3.8	0.6					Displacement [2]: 44%; Displacement [3]: 78%
CCCCCCN1CC[C@@](C)(c2cccc(O)c2)[C@@H](C)C1 (stereo in doubt; 37) [listing 1 of 2 here]		0.22	0.86	0.26			
CC(C)CCCN1CC[C@@](C)(c2cccc(O)c2)[C@@H](C)C1	2.1	0.073	0.39	0.11	8.02	9.54	
C[C@@H]1CN(CC[C@H](O)C2CCCCC2)CC[C@]1(C)c1cccc(O)c1	0.11	0.24	1.6	0.13	8.19		
CCCCCCCN1CC[C@@](C)(c2cccc(O)c2)[C@@H](C)C1	0.4	> 0.64	3.3	0.21			Displacement [2]: 57%; Displacement [3]: 87%
C[C@H]1CN(CCCc2ccccc2)CC[C@@]1(C)c1cccc(O)c1	1.3	5.3					
C[C@H]1CN(CCC(O)C2CCCC2)CC[C@@]1(C)c1cccc(O)c1 (some centres not stated)	0.09	0.08	0.99	0.04	8.26	9.39	
CC(C)CCCCN1CC[C@@](C)(c2cccc(O)c2)[C@@H](C)C1 (stereo in doubt; 39) [listing 1 of 2 here]		0.22	1.31	0.08			
C[C@@H]1CN(CCCc2cccs2)CC[C@]1(C)c1cccc(O)c1	0.4	0.65	1.66	0.24			
C[C@H]1CN(CCCc2cccs2)CC[C@@]1(C)c1cccc(O)c1 (stereo in doubt; 41) [listing 1 of 2 here]							ED50 (Rattus norvegicus [1]): 0.11 mg/kg; pKi [8]: 7.99
C[C@H]1CN(CCC2CCCC2)CC[C@@]1(C)c1cccc(O)c1	0.34	0.22	0.67	0.14	8.14	8.64	
CCCCCCN1CC[C@@](C)(c2cccc(O)c2)[C@@H](C)C1 (stereo in doubt; 16)							ED50 (Rattus norvegicus [1]): 0.51 mg/kg
C[C@H]1CN(CCCc2cccs2)CC[C@@]1(C)c1cccc(O)c1 (stereo in doubt; 41) [listing 2 of 2 here]			1.18				
C[C@H]1CN(CCC(O)C2CCCCC2)CC[C@@]1(C)c1cccc(O)c1 (some centres not stated)	0.05	0.14	0.49	0.07	8.32	9.54	
C[C@H]1CN(C)CC[C@@]1(C)c1cccc(O)c1	4.1	> 5	> 5				
C[C@@H]1CN(CC[C@@H](O)C2CCCCC2)CC[C@]1(C)c1cccc(O)c1		0.52	5.2	0.52	7.84	8.66	ED50 (Rattus norvegicus [9]): > 1.25 mg/kg
C[C@H]1CN(CCC2C=CCC2)CC[C@@]1(C)c1cccc(O)c1 (some centres not stated)	0.44	0.12	1.4	0.11	9.00	7.92	
C=CCN1CC[C@]23c4c5ccc(O)c4O[C@H]2C(=O)CC[C@@]3(O)[C@H]1C5 [NALOXONE]	1.2						
CC(C)CCCCN1CC[C@](C)(c2cccc(O)c2)[C@H](C)C1	0.14	0.89	4.75	0.35	8.52	8.87	

Structure (SMILES)	ED50 (Rattus norvegicus [1]; [11]) [mg/kg]	AD50 [4] [mg/kg]	AD50 [5] [mg/kg]	AD50 [6] [mg/kg]	pKi [7]	pKi (Mu-type opioid receptor)	other results
CC(C)CCN1CC[C@@](C)(c2cccc(O)c2)[C@@H](C)C1	> 20	0.62	4.5	0.87	7.15	7.49	
C=C(C)CCCN1CC[C@@](C)(c2cccc(O)c2)[C@@H](C)C1	0.29	0.095	0.39	0.077	7.68	9.77	
C[C@H]1CN(CC[C@@H](O)C2CCCCC2)CC[C@@]1(C)c1cccc(O)c1	0.16	0.36	1.1	0.03	7.94	8.62	
CCCCCCN1CC[C@](C)(c2cccc(O)c2)[C@H](C)C1	1.17	0.29	1.34	0.21		8.25	
C[C@H]1CN(CCCC2CCCCC2)CC[C@@]1(C)c1cccc(O)c1	0.12	0.19	1	0.35	8.64	9.31	
CC(C)CCCCN1CC[C@@](C)(c2cccc(O)c2)[C@@H](C)C1 (stereo in doubt; 39) [listing 2 of 2 here]					8.72	9.05	ED50 (Rattus norvegicus [1]): 0.14 mg/kg
C[C@H]1CN(CCCC2CCCC2)CC[C@@]1(C)c1cccc(O)c1	1.2	0.13	0.79	0.12	8.47	9.43	
C[C@H]1CN(CCCc2cccs2)CC[C@@]1(C)c1cccc(O)c1 (stereo in doubt; 29) [listing 1 of 2 here]			1	0.22			
C=C1CC[C@@]2(O)[C@H]3Cc4ccc(O)c5c4[C@@]2(CCN3CC2CC2)[C@H]1O5	1.5	0.14	0.99	0.02	8.70	9.54	pKi [8]: 8.47
CC(C)CCCCN1CC[C@@](C)(c2cccc(O)c2)[C@@H](C)C1 (stereo in doubt; 21) [listing 1 of 2 here]		0.24	0.39	0.58			
C[C@H]1CN(CCC2CCCCC2)CC[C@@]1(C)c1cccc(O)c1	3.6	0.12	0.69	0.1	8.64	9.19	
CCCCCCN1CC[C@@](C)(c2cccc(O)c2)[C@@H](C)C1 (stereo in doubt; 37) [listing 2 of 2 here]						8.96	ED50 (Rattus norvegicus [1]): 0.19 mg/kg
CC(C)CCCCN1CC[C@@](C)(c2cccc(O)c2)[C@@H](C)C1 (stereo in doubt; 21) [listing 2 of 2 here]					8.23	9.34	ED50 (Rattus norvegicus [1]): 0.06 mg/kg
C[C@H]1CN(CC2CCCCC2)CC[C@@]1(C)c1cccc(O)c1	> 20	0.47	4.6	1.1	7.54	7.77	
O=C1CC[C@@]2(O)[C@H]3Cc4ccc(O)c5c4[C@@]2(CCN3CC2CC2)[C@H]1O5 [NALTREXONE]							ED50 (Rattus norvegicus [10]): 1.7 mg/kg
CC(C)C(O)CCN1CC[C@@](C)(c2cccc(O)c2)[C@@H](C)C1 (some centres not stated)	0.65	0.35	0.17	0.14	8.16	8.59	
C[C@H]1CN(CCC(=O)C2CCCCC2)CC[C@@]1(C)c1cccc(O)c1	0.13	0.26		0.12	8.41	9.47	
C[C@H]1CN(CCCc2ccsc2)CC[C@@]1(C)c1cccc(O)c1	0.06	0.24	1.9	0.12			
C[C@H]1CN(CCCc2cccs2)CC[C@@]1(C)c1cccc(O)c1 (stereo in doubt; 29) [listing 2 of 2 here]	0.07						
C[C@H]1CN(CCC(O)c2ccccc2)CC[C@@]1(C)c1cccc(O)c1 (some centres not stated)	0.5	0.92	2.5	0.05		9.00	
